S100A4 MyoIIA = S100A4-myosin IIA interaction inhibition; P26447; S100A4/TAMRA-MyoIIA peptide fluorescence polarization; inhibition, % at 10.7 µM; hit rate 0.14% among 360,000; AID 652163;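 active means mean inhibition of at least 70% across replicates, with every replicate also reaching that level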
Target sequence (P26447 whole entry, looked up): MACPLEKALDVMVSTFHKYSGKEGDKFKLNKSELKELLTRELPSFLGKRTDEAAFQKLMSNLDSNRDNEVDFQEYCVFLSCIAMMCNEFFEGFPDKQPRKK
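incubation = readout 5 min after mixing, signal stable up to 60 min | system = S100A4 monomer protein | buffer or medium = HEPES pH 7.2 with CaCl2, KCl, NaCl, DTT, Triton | benchmarks = neutral control DMSO, positive control TFP | also added = fluorescent myosin IIA peptide, 5 nM | compound dosing = one concentration per compound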
PGC1a acetyl inh = lowers PGC1a acetylation signal in U2OS cells | AlphaScreen anti-acetyl-lysine; with virally co-expressed GCN5 acetyltransferase | inhibition, % at 15.6 µM | hit rate 0.17% among 350,000 | AID 651687;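 active means every replicate shows inhibition of at least 40%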;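 further: 0% = neutral control wells and 100% = positive control wells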
Casp6 inh = caspase-6 (human) enzyme inhibition | P55212 | purified caspase-6, Z-VEID-R110 cleavage fluorescence | inhibition, % at 12.5 µM | hit rate 0.53% among 350,000;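 active means mean inhibition across replicates at least about 35%, with every replicate also reaching that limit, limit read from the data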;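 further: 0% = median of neutral control wells and 100% = no fluorescence left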
Target sequence (P55212 24-179 limits assumed): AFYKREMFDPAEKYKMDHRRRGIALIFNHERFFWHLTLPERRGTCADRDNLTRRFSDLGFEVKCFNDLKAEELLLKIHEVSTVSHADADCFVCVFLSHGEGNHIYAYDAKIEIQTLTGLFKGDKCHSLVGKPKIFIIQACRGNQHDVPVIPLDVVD
Target sequence (P55212 194-293 limits assumed): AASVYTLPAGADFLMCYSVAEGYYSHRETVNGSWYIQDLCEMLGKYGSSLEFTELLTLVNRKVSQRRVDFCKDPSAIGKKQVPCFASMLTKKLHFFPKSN
ARNT TACC3 PPI = disruptors of human ARNT/TACC3 interaction; Q9Y6A5; inhibition, % at 9.99 µM; hit rate 0.66% among 390,000; AlphaScreen His-ARNT PAS-B/GST-TACC3 binding, luminescence; TACC3 fragment carries E629A point mutation;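 active means mean inhibition of replicates at least 50% and at least half of replicates each reaching 50%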;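 further: 0% = complete ARNT plus TACC3 wells and 100% = ARNT alone without TACC3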
Ecoli rRNA inh = selective bacterial rRNA inhibition in E. coli. GFP signal change (wild-type ribosome), % (concentration not given with the values). E. coli WT GFP vs humanized-ribosome RFP mutants, fluorescence, 24 h; hits give low values; DMSO median 0, no signal -100. hit rate 1.6% among 350,000. AID 720706;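 active means significant combined selectivity score with lowered wild-type GFP, culture density cut under 30%, mutant RFP and density less affected; inactive means any of these conditions unmet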
ERAP1 inh = ERAP1 (human) enzyme inhibition; Q9NZ08; recombinant ERAP1, Leu-AMC fluorescence, 60 min; inhibition, % at 10.7 µM; hit rate 0.15% among 340,000; AID 652197;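 active means mean replicate inhibition of at least 30%, or all replicates individually reaching that 30% level; inactive means mean below 30% and not every replicate reaching it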;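 further: 0% = neutral control wells and 100% = L-leucinethiol positive control wells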
An asterisk follows results filed as active; / = no result given. Only some compounds are listed: those with a hit (about 2.4% of all), similar ones and a draw of the others.

SMILES	S100A4 MyoIIA	PGC1a acetyl inh	Casp6 inh	ARNT TACC3 PPI	Ecoli rRNA inh	ERAP1 inh
COCCCNc1nc(=S)[nH]c2cc(OC)c(OC)cc12	/	-27	/	64*	/	/
O=C1OC(c2ccc3ccccc3c2O)(c2ccc3ccccc3c2O)c2ccccc21	-7	-24	0	/	-41*	0
Cc1cc(OCc2ccccc2)ccc1/C(O)=C1/C(=O)C(=O)N(Cc2cccnc2)C1c1ccncc1 (stereo unspecified)	0	-2	2	26	-29*	5
CCC(=O)Nc1ccc2c(c1)C(=O)N(C)[C@H]1CC[C@H](CC(=O)N3CCc4ccccc4C3)O[C@@H]1CO2	4	6	5	-10	-1	0
S=c1[nH]c2cc(Cl)ccc2s1	0	12	2	36	-26*	0
COCC(=O)Nc1ccc2c(c1)C(=O)N(C)C[C@H](OC)[C@H](C)CN(C(=O)c1ccncc1)[C@H](C)CO2	-2	-2	0	5	-1	-1
Cc1ccc(SCc2[nH]nc3c2C(c2ccc(C)o2)C(C#N)=C(N)O3)cc1 (stereo unspecified)	2	/	7	1	-37*	1
Cc1ncc(CSc2nnnn2-c2ccccc2)c(N)n1	-14	-5	2	-9	-21*	-3
O=C(C1CCCN(c2ncnc3c2nc2n3CCCCC2)C1)N1CCN(c2cccc(Cl)c2)CC1 (stereo unspecified)	-4	/	3	12	-31	-1
CO[C@H]1CN(C)C(=O)c2cc(NC(=O)c3ccc(F)cc3)ccc2OC[C@H](C)N(C(=O)CN(C)C)C[C@H]1C	-56	-12	1	0	1	-4
CNC[C@H]1Oc2ccc(N(C)C)cc2CC(=O)N(C)C[C@H]1C	/	/	/	/	2	/
CCO/C=C1/C(=O)N(c2ccccc2OC)C(=O)c2ccccc21	-14	5	38*	7	3	-2
COc1ccc2[nH]c3c(NCCC4=CCCCC4)ncnc3c2c1	6	16	0	1	-54*	-1
CO[C@@H]1CN(C)C(=O)c2cc(NS(=O)(=O)Cc3ccccc3)ccc2OC[C@H](C)NC[C@@H]1C	3	13	0	-1	1	-5
Cc1[nH]c2ccccc2c1C(=O)CSc1nccc(=O)[nH]1	9	0	3	10	5	/
C[C@@H]1CN([C@H](C)CO)C(=O)c2cccc(NS(C)(=O)=O)c2O[C@@H]1CN(C)C(=O)Nc1ccc(F)cc1	-4	3	1	-9	-1	-4
Cc1ccc(NC(=O)CSc2ccc(-c3ccccn3)nn2)c(C)c1	0	/	-4	26	9	5
CCOC(=O)c1c(N)sc(C(=O)N2CCCCC2)c1C	/	-15	/	47*	/	/
O=C(NCCN1CCN(c2cccc(Cl)c2)CC1)Nc1ccccc1	8	-5	-2	-3	-15	1
O=c1[nH]c(-c2ccccn2)nc(C(F)(F)F)c1Br	-5	3	1	63*	-56	-2
COc1cccc(CN2CC3(C2)CN(C(=O)C2CC2)[C@@H](CO)c2c3c3ccc(OC)cc3n2C)c1	/	-9	/	/	-2	/
CCC(=O)N1N=C(c2ccc(Cl)cc2)CC1c1ccco1 (stereo unspecified)	7	-4	-1	5	-28*	5
CSc1nc(C)cc(OCC(=O)N/N=C/c2ccccc2O)n1	/	/	/	49*	/	/
COc1ccc(S(=O)(=O)Nc2cccc3c2O[C@@H](CN(C)Cc2ccccc2)[C@@H](C)CN([C@H](C)CO)C3=O)cc1	-11	-2	-1	-4	1	1
CCCC(=O)Nc1ccc2c(c1)C(=O)N(C)C[C@H](OC)[C@H](C)CN(Cc1ccncc1)[C@@H](C)CO2	/	32	/	/	-2	/
Cc1[nH]n(-c2ccccc2)c(=O)c1/C=N/NC(=O)c1ccc(O)cc1O	1	2	0	71*	-11	2
Clc1cccc(-c2nn3c(Cn4cnc5ccccc54)nnc3s2)c1	8	15	57*	/	1	5
CC(C)[n+]1ccn(C2=C([O-])c3ccccc3C(=O)/C2=N\S(=O)(=O)c2ccccc2)c1	-5	4	35*	17	/	4
Cc1nc(N2CCc3ccccc3C2)[nH]c(=O)c1Cc1ccccc1	-1	12	-1	0	17	1
C[C@@H]1CN([C@@H](C)CO)S(=O)(=O)c2ccc(C#C[C@@H](C)O)cc2O[C@H]1CN(C)CC1CCCC1	2	5	4	-15	-4	-7
